# ChEMBL document CHEMBL1146561, “New sesterterpene sulfates from the sponge Darwinella australensis” (J Nat Prod, 2003)
# Columns and labels:
# Escherichia coli = test: Antimicrobial activity against Escherichia coli at 25 ug by paper-disk method; format: functional; settings: read-out: IZ
# Summary of the method: (§1)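 Paper-disk diffusion assay with 25 μg of sample applied. Activity was read as the diameter of the inhibition zone in mm.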
# Staphylococcus aureus = test: Antimicrobial activity against Staphylococcus aureus at 25 ug by paper-disk method; format: functional; settings: read-out: IZ; summary of the method: as §1
# K562 = test: Cytotoxicity against human K562 cells by MTT assay; format: functional; settings: read-out: LC50 (the source's name)
# Summary of the method: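 Human leukemia K562 line; viability by MTT method; activity expressed as LC50 in μg/mL.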
# Streptococcus sp. = test: Antimicrobial activity against Streptococcus sp. at 25 ug by paper-disk method; format: functional; settings: read-out: IZ; summary of the method: as §1
# Bacillus subtilis = test: Antimicrobial activity against Bacillus subtilis at 25 ug by paper-disk method; format: functional; settings: read-out: IZ; summary of the method: as §1
# Candida albicans = test: Antimicrobial activity against Candida albicans at 25 ug by paper-disk method; format: functional; settings: read-out: IZ; summary of the method: as §1
# [1] = Inhibition of cell division in sea urchin fertilized egg; format: functional, Strongylocentrotus intermedius
# Summary of the method: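 Fertilized eggs of the sea urchin Strongylocentrotus intermedius were scored for inhibition of cell division. IC50 is expressed in μg/mL.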
SMILES,zone of inhibition at 25 µg/disc (Escherichia coli) [mm],zone of inhibition at 25 µg/disc (Staphylococcus aureus) [mm],CC50 (K562) [µg/mL],zone of inhibition at 25 µg/disc (Streptococcus sp.) [mm],zone of inhibition at 25 µg/disc (Bacillus subtilis) [mm],zone of inhibition at 25 µg/disc (Candida albicans) [mm],IC50 [1] [µg/mL]
C[C@H]1CC[C@H]2C(=CC(=O)CC2(C)C)[C@@]1(C)CCC(CCCc1ccoc1)COS(=O)(=O)[O-].[Na+] (stereo not given in full) [HALISULPHATE 8],< 3,< 3,> 100,< 3,< 3,< 3,–
C[C@H]1CC[C@H]2C(=CCCC2(C)C)[C@@]1(C)CCC(CCCC1=CC(=O)OC1)COS(=O)(=O)[O-].[Na+] (stereo not given in full) [HALISULPHATE 9],< 3,< 3,> 100,< 3,< 3,< 3,50
COC1C=C(CCCC(CC[C@]2(C)C3=CCCC(C)(C)[C@H]3CC[C@@H]2C)COS(=O)(=O)[O-])C(=O)O1.[Na+] (stereo not given in full) [HALISULPHATE 10],< 3,< 3,> 100,< 3,< 3,< 3,35
